Data published in ChEMBL document CHEMBL1926506, “Benzenediol-berberine hybrids: multifunctional agents for Alzheimer's disease” (Bioorg Med Chem, 2011).
Calls of active or inactive are those of the source. The rule behind the calls is not given here.

tested on: not listed separately; assay: Selectivity ratio of IC50 for equine serum BuChE to IC50 for electric eel AChE
Outline: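 Ellman assay in 0.1 M KH₂PO₄/K₂HPO₄ buffer, pH 8.0, with electric eel AChE or equine serum BuChE (2.0 units/ml solutions) and DTNB. Compounds dissolved in DMSO, diluted in buffer, and preincubated with enzyme for 15 min at 37 °C before substrate was added. A412 was read at 1 min intervals at 37 °C. Ratio calculated as IC50(BuChE)/IC50(AChE).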

Going from COc1ccc2cc3[n+](cc2c1OCCCOc1ccc(O)cc1)CCc1cc2c(cc1-3)OCO2 to COc1ccc2cc3[n+](cc2c1OCCCCOc1ccc(O)cc1)CCc1cc2c(cc1-3)OCO2, the Ratio IC50 falls from 4.48 to 3.42.

First: COc1ccc2[nH]cc(CCNC(=O)CCOc3c(OC)ccc4cc5[n+](cc34)CCc3cc4c(cc3-5)OCO4)c2c1
Second: COc1ccc2cc3[n+](cc2c1OCCC(=O)NCCc1c[nH]c2ccc(C)cc12)CCc1cc2c(cc1-3)OCO2
The Ratio IC50 of the first is higher: 1.88 for the first, 1.39 for the second.

First: COc1ccc2cc3[n+](cc2c1OCCCOc1cccc(O)c1)CCc1cc2c(cc1-3)OCO2
Second: COc1ccc2cc3[n+](cc2c1OCCCCOc1cccc(O)c1)CCc1cc2c(cc1-3)OCO2
The Ratio IC50 of the first is lower: 1.8 for the first, 4.39 for the second.

First: COc1cc(/C=C/C(=O)OCCCOc2c(OC)ccc3cc4[n+](cc23)CCc2cc3c(cc2-4)OCO3)ccc1O
Second: COc1ccc2cc3[n+](cc2c1OCCCOc1ccccc1O)CCc1cc2c(cc1-3)OCO2
The Ratio IC50 of the first is lower: 0.75 for the first, 3.55 for the second.

COc1ccc2cc3[n+](cc2c1OCCCCOc1ccccc1O)CCc1cc2c(cc1-3)OCO2 showed a Ratio IC50 of 17.

tested on: not listed separately; assay: Antioxidant activity assessed as trolox equivalent of […]-induced radical scavenging activity at 0.5 to 10 uM measured every 60 sec for 4 hrs by ORAC fluorescence assay relative to trolox; assay type: functional
Outline: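 ORAC-FL in 75 mM phosphate buffer pH 7.4. Sample and fluorescein (300 nM final) preincubated 10 min at 37 °C, then AAPH added (12 mM final). Fluorescence read every 60 s for 4 h (ex 485, em 535 nm). Trolox standard 1–10 µM final; samples 0.5–10 µM. Blank without antioxidant run each assay, curves normalized to it. Fourfold mixtures, at least four independent runs. Expressed as µM Trolox equivalent per µM compound.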

Compared with COc1ccc2cc3[n+](cc2c1OCCCOc1ccc(O)cc1)CCc1cc2c(cc1-3)OCO2, COc1ccc2cc3[n+](cc2c1OCCCCOc1ccc(O)cc1)CCc1cc2c(cc1-3)OCO2 is lower in Ratio: 9.54 for the first, 6.45 for the second.

Going from COc1ccc2[nH]cc(CCNC(=O)CCOc3c(OC)ccc4cc5[n+](cc34)CCc3cc4c(cc3-5)OCO4)c2c1 to COc1ccc2cc3[n+](cc2c1OCCC(=O)NCCc1c[nH]c2ccc(C)cc12)CCc1cc2c(cc1-3)OCO2, the Ratio falls from 3.61 to 3.11.

First: COc1ccc2cc3[n+](cc2c1OCCCOc1cccc(O)c1)CCc1cc2c(cc1-3)OCO2
Second: COc1ccc2cc3[n+](cc2c1OCCCCOc1cccc(O)c1)CCc1cc2c(cc1-3)OCO2
The Ratio of the first is higher: 5.31 for the first, 5.3 for the second.

Compared with COc1cc(/C=C/C(=O)OCCCOc2c(OC)ccc3cc4[n+](cc23)CCc2cc3c(cc2-4)OCO3)ccc1O, COc1ccc2cc3[n+](cc2c1OCCCOc1ccccc1O)CCc1cc2c(cc1-3)OCO2 is lower in Ratio: 3.43 for the first, 3.41 for the second.

Going from COc1ccc2cc3[n+](cc2c1OCCC(=O)NCCc1c[nH]c2ccccc12)CCc1cc2c(cc1-3)OCO2 to COc1ccc2cc3[n+](cc2c1OCCCCOc1ccccc1O)CCc1cc2c(cc1-3)OCO2, the Ratio falls from 3.78 to 3.54.

Going from COc1cc(/C=C/C(=O)O)ccc1O [FERULATE] to COc1ccc2[nH]cc(CCNC(C)=O)c2c1, the Ratio falls from 3.13 to 2.3.

target: T1, Butyrylcholinesterase (Equus caballus, UniProt Q9N1N9); assay: Inhibition of equine serum BuChE using butyrylthiocholine chloride as substrate preincubated for 15 mins by Ellman's method
T1 sequence (Q9N1N9 whole entry): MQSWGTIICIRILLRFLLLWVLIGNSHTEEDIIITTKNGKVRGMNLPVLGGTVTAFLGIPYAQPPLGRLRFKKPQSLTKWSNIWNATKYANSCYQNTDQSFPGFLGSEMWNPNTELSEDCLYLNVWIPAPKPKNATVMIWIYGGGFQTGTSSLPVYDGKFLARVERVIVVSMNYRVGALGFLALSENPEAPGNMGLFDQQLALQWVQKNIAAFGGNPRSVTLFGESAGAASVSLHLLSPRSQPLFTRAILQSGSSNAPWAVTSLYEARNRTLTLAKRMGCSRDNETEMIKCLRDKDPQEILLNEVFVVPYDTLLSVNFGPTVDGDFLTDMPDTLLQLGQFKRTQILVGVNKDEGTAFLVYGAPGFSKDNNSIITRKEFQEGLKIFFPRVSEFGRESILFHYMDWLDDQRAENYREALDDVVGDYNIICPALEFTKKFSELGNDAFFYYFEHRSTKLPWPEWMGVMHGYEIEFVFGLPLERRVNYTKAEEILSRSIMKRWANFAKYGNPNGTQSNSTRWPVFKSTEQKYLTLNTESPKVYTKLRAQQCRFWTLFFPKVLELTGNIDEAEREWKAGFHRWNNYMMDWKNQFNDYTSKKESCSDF

First: COc1ccc2cc3[n+](cc2c1OCCCOc1ccc(O)cc1)CCc1cc2c(cc1-3)OCO2
Second: COc1ccc2cc3[n+](cc2c1OCCCCOc1ccc(O)cc1)CCc1cc2c(cc1-3)OCO2
The IC50 of the first is 2-fold higher: 2060 nM for the first, 1040 nM for the second. The second is the more potent here.

COc1ccc2[nH]cc(CCNC(=O)CCOc3c(OC)ccc4cc5[n+](cc34)CCc3cc4c(cc3-5)OCO4)c2c1 and COc1ccc2cc3[n+](cc2c1OCCC(=O)NCCc1c[nH]c2ccc(C)cc12)CCc1cc2c(cc1-3)OCO2 are within 1.5-fold of each other in IC50: 2720 nM for the first, 1960 nM for the second.

First: COc1ccc2cc3[n+](cc2c1OCCCOc1cccc(O)c1)CCc1cc2c(cc1-3)OCO2
Second: COc1ccc2cc3[n+](cc2c1OCCCCOc1cccc(O)c1)CCc1cc2c(cc1-3)OCO2
The IC50 of the first is 2.1-fold lower: 1130 nM for the first, 2400 nM for the second.

COc1cc(/C=C/C(=O)OCCCOc2c(OC)ccc3cc4[n+](cc23)CCc2cc3c(cc2-4)OCO3)ccc1O and COc1ccc2cc3[n+](cc2c1OCCCOc1ccccc1O)CCc1cc2c(cc1-3)OCO2 are within 1.5-fold of each other in IC50: 2400 nM for the first, 1740 nM for the second.

COc1ccc2cc3[n+](cc2c1OCCC(=O)NCCc1c[nH]c2ccccc12)CCc1cc2c(cc1-3)OCO2 and COc1ccc2cc3[n+](cc2c1OCCCCOc1ccccc1O)CCc1cc2c(cc1-3)OCO2 are within 1.5-fold of each other in IC50: 1640 nM for the first, 2090 nM for the second.

target: T1, Butyrylcholinesterase; assay: Inhibition of equine serum BuChE using […] as substrate preincubated for 15 mins by Ellman's method

Going from COc1ccc2cc3[n+](cc2c1OCCCOc1ccc(O)cc1)CCc1cc2c(cc1-3)OCO2 to COc1ccc2cc3[n+](cc2c1OCCCCOc1ccc(O)cc1)CCc1cc2c(cc1-3)OCO2, the IC50 falls from 1660 nM to 950 nM (1.7-fold). The second is the more potent here.

COc1ccc2[nH]cc(CCNC(=O)CCOc3c(OC)ccc4cc5[n+](cc34)CCc3cc4c(cc3-5)OCO4)c2c1 and COc1ccc2cc3[n+](cc2c1OCCC(=O)NCCc1c[nH]c2ccc(C)cc12)CCc1cc2c(cc1-3)OCO2 are within 1.5-fold of each other in IC50: 2490 nM for the first, 1790 nM for the second.

Compared with COc1ccc2cc3[n+](cc2c1OCCCOc1cccc(O)c1)CCc1cc2c(cc1-3)OCO2, COc1ccc2cc3[n+](cc2c1OCCCCOc1cccc(O)c1)CCc1cc2c(cc1-3)OCO2 is 2.1-fold higher in IC50: 898 nM for the first, 1920 nM for the second.

Going from COc1cc(/C=C/C(=O)OCCCOc2c(OC)ccc3cc4[n+](cc23)CCc2cc3c(cc2-4)OCO3)ccc1O to COc1ccc2cc3[n+](cc2c1OCCCOc1ccccc1O)CCc1cc2c(cc1-3)OCO2, the IC50 falls from 2250 nM to 1300 nM (1.7-fold).

COc1ccc2cc3[n+](cc2c1OCCC(=O)NCCc1c[nH]c2ccccc12)CCc1cc2c(cc1-3)OCO2 and COc1ccc2cc3[n+](cc2c1OCCCCOc1ccccc1O)CCc1cc2c(cc1-3)OCO2 are within 1.5-fold of each other in IC50: 1460 nM for the first, 1740 nM for the second.

tested on: not listed separately; assay: Inhibition of self-mediated amyloid beta (1 to 42) aggregation at 20 uM after 48 hrs by thioflavin T fluorescence assay
Outline: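 HFIP-pretreated Abeta1-42 resolubilized in 50 mM phosphate buffer pH 7.4, then incubated at 37 °C for 48 h (final peptide 50 µM) with or without compound at 20 µM. Samples diluted into 50 mM glycine-NaOH pH 8.0 containing thioflavin T. Fluorescence scanned 300 s (ex 450, em 485 nm). Plateau values averaged after subtracting thioflavin T background.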

Going from COc1ccc2cc3[n+](cc2c1OCCCCOc1ccccc1)CCc1cc2c(cc1-3)OCO2 to COc1ccc2cc3[n+](cc2c1OCCCCOc1ccccc1O)CCc1cc2c(cc1-3)OCO2, the inhibition rises from 57.4% to 84.5%.

Compared with COc1ccc2cc3[n+](cc2c1OCCCOc1ccc(O)cc1)CCc1cc2c(cc1-3)OCO2, COc1ccc2cc3[n+](cc2c1OCCCCOc1ccc(O)cc1)CCc1cc2c(cc1-3)OCO2 is lower in inhibition: 92% for the first, 86.6% for the second.

First: COc1ccc2cc3[n+](cc2c1OC)CCc1cc2c(cc1-3)OCO2
Second: COc1ccc2cc3[n+](cc2c1OCCCOc1cccc(O)c1)CCc1cc2c(cc1-3)OCO2
The inhibition of the first is lower: 36.3% for the first, 85.9% for the second.

Going from COc1ccc2[nH]cc(CCNC(=O)CCOc3c(OC)ccc4cc5[n+](cc34)CCc3cc4c(cc3-5)OCO4)c2c1 to COc1ccc2cc3[n+](cc2c1OCCC(=O)NCCc1c[nH]c2ccc(C)cc12)CCc1cc2c(cc1-3)OCO2, the inhibition falls from 79.5% to 75.8%.

First: COc1cc(/C=C/C(=O)OCCCOc2c(OC)ccc3cc4[n+](cc23)CCc2cc3c(cc2-4)OCO3)ccc1O
Second: COc1ccc2cc3[n+](cc2c1OCCCOc1ccccc1O)CCc1cc2c(cc1-3)OCO2
The inhibition of the first is lower: 75.8% for the first, 83.5% for the second.

First: COc1ccc2cc3[n+](cc2c1OCCC(=O)NCCc1c[nH]c2ccccc12)CCc1cc2c(cc1-3)OCO2
Second: COc1ccc2cc3[n+](cc2c1OCCCCOc1cccc(O)c1)CCc1cc2c(cc1-3)OCO2
The inhibition of the first is higher: 82.8% for the first, 72.8% for the second.

COc1cc(/C=C/C(=O)O)ccc1O [FERULATE] gave an inhibition of 6.1%.

target: Acetylcholinesterase (Electrophorus electricus, UniProt O42275); assay: Inhibition of electric eel AChE using […] as substrate preincubated for 15 mins by Ellman's method
Sequence (O42275 whole entry): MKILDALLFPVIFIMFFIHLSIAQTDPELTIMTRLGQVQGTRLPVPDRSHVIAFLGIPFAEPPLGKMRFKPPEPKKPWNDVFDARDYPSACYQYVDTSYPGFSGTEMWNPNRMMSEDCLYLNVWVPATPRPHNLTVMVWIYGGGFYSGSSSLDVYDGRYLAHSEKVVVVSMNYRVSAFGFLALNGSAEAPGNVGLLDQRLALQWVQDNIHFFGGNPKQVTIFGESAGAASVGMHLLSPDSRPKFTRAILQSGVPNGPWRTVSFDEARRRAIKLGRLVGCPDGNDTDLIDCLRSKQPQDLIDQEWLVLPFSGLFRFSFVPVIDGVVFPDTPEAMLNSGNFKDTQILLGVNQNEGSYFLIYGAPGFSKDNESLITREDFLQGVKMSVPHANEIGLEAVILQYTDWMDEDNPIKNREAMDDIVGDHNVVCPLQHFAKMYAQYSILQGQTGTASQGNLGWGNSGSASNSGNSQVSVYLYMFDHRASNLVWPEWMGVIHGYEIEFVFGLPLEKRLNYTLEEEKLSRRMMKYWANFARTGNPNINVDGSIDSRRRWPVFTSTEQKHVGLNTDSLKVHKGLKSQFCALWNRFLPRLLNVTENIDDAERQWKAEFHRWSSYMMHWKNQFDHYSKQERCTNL

Compared with COc1ccc2cc3[n+](cc2c1OCCCOc1ccc(O)cc1)CCc1cc2c(cc1-3)OCO2, COc1ccc2cc3[n+](cc2c1OCCCCOc1ccc(O)cc1)CCc1cc2c(cc1-3)OCO2 is 1.5-fold lower in IC50: 460 nM for the first, 304 nM for the second. The second is the more potent here.

COc1ccc2[nH]cc(CCNC(=O)CCOc3c(OC)ccc4cc5[n+](cc34)CCc3cc4c(cc3-5)OCO4)c2c1 and COc1ccc2cc3[n+](cc2c1OCCC(=O)NCCc1c[nH]c2ccc(C)cc12)CCc1cc2c(cc1-3)OCO2 are within 1.5-fold of each other in IC50: 1440 nM for the first, 1420 nM for the second.

COc1ccc2cc3[n+](cc2c1OCCCOc1cccc(O)c1)CCc1cc2c(cc1-3)OCO2 and COc1ccc2cc3[n+](cc2c1OCCCCOc1cccc(O)c1)CCc1cc2c(cc1-3)OCO2 are within 1.5-fold of each other in IC50: 628 nM for the first, 547 nM for the second.

First: COc1cc(/C=C/C(=O)OCCCOc2c(OC)ccc3cc4[n+](cc23)CCc2cc3c(cc2-4)OCO3)ccc1O
Second: COc1ccc2cc3[n+](cc2c1OCCCOc1ccccc1O)CCc1cc2c(cc1-3)OCO2
The IC50 of the first is 6.6-fold higher: 3210 nM for the first, 490 nM for the second.

First: COc1ccc2cc3[n+](cc2c1OCCC(=O)NCCc1c[nH]c2ccccc12)CCc1cc2c(cc1-3)OCO2
Second: COc1ccc2cc3[n+](cc2c1OCCCCOc1ccccc1O)CCc1cc2c(cc1-3)OCO2
The IC50 of the first is 9-fold higher: 1110 nM for the first, 123 nM for the second.

For COc1cc(/C=C/C(=O)O)ccc1O [FERULATE], the IC50 was greater than 100000 nM.

target: Acetylcholinesterase (Electrophorus electricus) (UniProt O42275); assay: Mixed type inhibition of electric eel AChE using acetylcholine chloride as substrate by Lineweaver-Burk reciprocal plot analysis
Sequence (O42275 24-633 limits assumed): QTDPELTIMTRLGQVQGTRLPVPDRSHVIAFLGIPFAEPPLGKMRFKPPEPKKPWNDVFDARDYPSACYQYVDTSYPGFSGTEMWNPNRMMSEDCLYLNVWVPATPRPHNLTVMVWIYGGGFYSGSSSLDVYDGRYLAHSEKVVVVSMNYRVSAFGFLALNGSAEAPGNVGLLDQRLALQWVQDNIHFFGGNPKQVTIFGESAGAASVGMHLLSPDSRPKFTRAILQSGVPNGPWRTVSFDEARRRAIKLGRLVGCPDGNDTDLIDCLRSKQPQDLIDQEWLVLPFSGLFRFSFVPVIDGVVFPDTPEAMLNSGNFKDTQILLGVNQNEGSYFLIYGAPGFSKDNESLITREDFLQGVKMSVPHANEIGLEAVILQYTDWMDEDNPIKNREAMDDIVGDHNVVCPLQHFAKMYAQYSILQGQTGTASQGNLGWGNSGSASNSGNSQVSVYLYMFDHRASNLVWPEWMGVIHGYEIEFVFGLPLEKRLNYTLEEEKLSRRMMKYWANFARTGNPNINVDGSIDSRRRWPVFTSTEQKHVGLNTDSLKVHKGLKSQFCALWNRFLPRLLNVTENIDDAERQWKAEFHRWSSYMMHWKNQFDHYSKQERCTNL
Outline: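 Enzyme in 0.1 M potassium phosphate pH 8.0 with DTNB. Compound preincubated with enzyme at 37 °C for 15 min, then acetylcholine substrate added. Absorbance read at 412 nm. Reciprocal plots of 1/V versus 1/[S]. Slopes replotted against inhibitor concentration by weighted analysis. Ki taken as the replot intercept divided by the replot slope.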

With COc1ccc2cc3[n+](cc2c1OCCCCOc1ccccc1O)CCc1cc2c(cc1-3)OCO2 the inhibition was “Active”.
